Source: PubChem BioAssay
A selection: hits, their analogues and other compounds. The true share with any hit is near 1.7%.
Rpn11 block – Rpn11 (PSMD14) deubiquitinase inhibitors, primary screen, biochemical, fluorescence polarization, uHTS. human 26S proteasome, Ub4-pepOG fluorescence polarization; 20S core pre-blocked with epoxomicin. inhibition, % at 20 µM. actives 0.59% (n = 360,000). AID 588493, 2011;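 active means inhibition at 20 µM, scaled to each plate's controls, above about 33%, limit read from the data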
IDE inh – human IDE inhibitors in live cells, primary screen, fluorescence polarization, HEK cells, FAbetaB substrate; Insulin-degrading enzyme (Homo sapiens), P14735; FAbetaB cleavage; inhibition, % at 5.59 µM; actives 0.41% (n = 320,000); AID 434962, 2010;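 active means percent inhibition above the average of all tested compounds plus 3 SD, set per screening campaign, cut at about 16% in these data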;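 further: IDE supplied by intact live HEK cells; FP after avidin binding of uncleaved biotin substrate so inhibition keeps polarization high; 0% = DMSO wells and 100% = 60 µM reference IDE inhibitor Ii1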
IDE cell activ – human IDE activators in live cells, primary screen, fluorescence polarization, HEK cells, FAbeta-B substrate | Insulin-degrading enzyme (Homo sapiens), P14735 | FAbeta-B cleavage; 0% vehicle, 100% cell-free pure enzyme wells | activation, % at 5.96 µM | actives 0.073% (n = 340,000);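 active means activation above the mean of all tested compounds plus 3 SD, set per screening campaign, cut at about 17% in these data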
CSN inh – inhibitors of CSN-mediated cullin deneddylation, primary screen, biochemical, fluorescence polarization, uHTS; Purified CSN, SCF-Nedd8-OG deneddylation; actives 0.38% (n = 360,000); AID 651999, 2013; COP9 signalosome complex subunit 5 (Homo sapiens), Q92905; inhibition, % at 12.5 µM;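 active means pattern-corrected inhibition above about 35%, with an unprinted fluorescence ratio check between 0.5 and 1.5, limit read from the data, passing the limit was not always enough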;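 further: 0% = enzyme with substrate and 100% = substrate without enzyme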
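Assay system: purified human Csn5 enzyme expressed in HEK293T cells; Input: 0.24 nM Csn5 enzyme, final concentration; Reagent: 10 nM SCFSkp2-Nedd8OG; Compound dosing: 12.5 µM single point; Times: reaction 90 min, room temperature; Technique: fluorescence polarization readout.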
TPT1 inh – Candida albicans TPT1 enzyme inhibitors, primary screen, biochemical, fluorescence polarization | tRNA 2'-phosphotransferase TPT1 (Candida albicans SC5314) | recombinant caTPT1, FP RNA substrate dephosphorylation | inhibition, % at 5 µM | actives 0.81% (n = 300,000);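 active means inhibition above the mean of all tested compounds plus 3 SD, set per screening campaign, cut at about 24% in these data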;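 further: plate controls were DMSO alone for no effect and ferristatin control at 100 nM for full effect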
HNF4A DNA FP – change in binding of human HNF4A to DNA, primary screen, biochemical, fluorescence polarization, FITC-DNA | Hepatocyte nuclear factor 4-alpha (Homo sapiens), P41235 | 1 h | activity change, % at 10 µM | actives 0.3% (n = 360,000); in the data active means activity change above about 30%, passing the limit was not always enough
Target sequence (P41235 whole entry, looked up): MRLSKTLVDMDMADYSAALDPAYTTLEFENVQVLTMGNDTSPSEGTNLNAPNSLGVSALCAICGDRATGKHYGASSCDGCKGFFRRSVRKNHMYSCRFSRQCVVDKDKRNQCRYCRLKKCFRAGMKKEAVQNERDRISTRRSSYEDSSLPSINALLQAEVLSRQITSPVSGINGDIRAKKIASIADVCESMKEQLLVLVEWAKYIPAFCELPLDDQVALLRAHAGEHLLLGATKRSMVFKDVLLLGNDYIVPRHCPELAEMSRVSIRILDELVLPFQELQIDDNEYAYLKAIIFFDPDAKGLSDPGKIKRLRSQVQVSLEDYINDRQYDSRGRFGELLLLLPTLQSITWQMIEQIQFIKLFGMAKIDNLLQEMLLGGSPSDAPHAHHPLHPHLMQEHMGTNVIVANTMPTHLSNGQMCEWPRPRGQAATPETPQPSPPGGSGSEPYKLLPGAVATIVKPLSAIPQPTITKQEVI
Starred values were filed as active, the others as inactive.

`CSC[C@H]1CN(c2ccc(Br)cc2)C(=O)[C@@H]1CC(=O)Nc1ccc(Br)cc1` gave Rpn11 block 2, CSN inh 4 and HNF4A DNA FP -1.
`Cc1ccc(C)c(NC(=S)N2CCC(NC(=O)c3ccc(F)cc3)CC2)c1` gave Rpn11 block 4, IDE inh 4, IDE cell activ -5, CSN inh 5, TPT1 inh -2 and HNF4A DNA FP 3.
Screening Cc1oc(-c2ccc(Cl)cc2)cc1-c1nn2c(-c3ccoc3C)nnc2s1 returned Rpn11 block 25, IDE inh -1, IDE cell activ -7, CSN inh 36*, TPT1 inh 19 and HNF4A DNA FP -27.
Screening CCOC(=O)C1(CCCc2ccccc2)CCN(C(=O)CCOC)CC1 returned Rpn11 block 0, IDE inh -1, IDE cell activ 8, CSN inh -2, TPT1 inh 2 and HNF4A DNA FP -2.
O=C(N/N=C/c1ccc2c(c1)OCO2)c1ccc(COCC(F)(F)C(F)F)cc1 was read as Rpn11 block 42*, IDE inh 3, IDE cell activ -1, CSN inh -2, TPT1 inh 0 and HNF4A DNA FP 0.
Screening Cc1c(C)c2c(OCC(=O)Nc3cccnc3)cc3c(c2oc1=O)CCC(C)(C)O3 returned Rpn11 block 11, IDE inh 7, IDE cell activ 2, CSN inh 11, TPT1 inh -1 and HNF4A DNA FP 55*.
CN1CCN(S(=O)(=O)c2ccc(Oc3ccc(F)c(Cl)c3)nc2)CC1 was read as Rpn11 block -4, IDE inh 5, IDE cell activ 2, CSN inh -15, TPT1 inh -2 and HNF4A DNA FP -1.
CCCc1cc(N2CCCC(C(=O)Nc3cc(Cl)ccc3OC)C2)n2ncnc2n1 (stereo not given) was read as Rpn11 block -6, IDE inh 7, IDE cell activ -2, CSN inh -1, TPT1 inh -1 and HNF4A DNA FP 0.
Screening CC(O)CNC12CC3CC(CC(C3)C1)C2 (stereo not given) returned Rpn11 block -2, IDE inh -5, IDE cell activ 0, CSN inh -1, TPT1 inh -1 and HNF4A DNA FP 0.
Cc1cc(C)c(C(=O)OCC(=O)Nc2cccc(S(=O)(=O)N3CCCCC3)c2)c(C)c1 was read as Rpn11 block -1, IDE inh 3, IDE cell activ 2, CSN inh active, TPT1 inh 2 and HNF4A DNA FP -4.
O=C(COC(=O)C1=NN(c2ccccc2)C(=O)CC1)NCc1ccccc1Cl was read as Rpn11 block -2, IDE inh -3, IDE cell activ 2, CSN inh -4 and HNF4A DNA FP -1.
O=C(O)Cn1c2ccccc2c2ccccc21 was read as Rpn11 block -2, IDE inh -4, IDE cell activ 2, CSN inh -13, TPT1 inh -2 and HNF4A DNA FP -1.
`Clc1nnc2ccc(-c3ccccc3)nn12` gave Rpn11 block 0, IDE inh 3, IDE cell activ 3, CSN inh 54*, TPT1 inh -4 and HNF4A DNA FP -1.
`Nc1nccc(/C=C/c2c(F)cccc2Cl)n1` gave Rpn11 block 9, IDE inh 0, IDE cell activ -6, CSN inh 2, TPT1 inh -2 and HNF4A DNA FP 4.
Screening COc1ccccc1NCC(O)COc1ccc(C(C)(C)C)cc1 (stereo not given) returned Rpn11 block -19, IDE inh -3, IDE cell activ 11, CSN inh 3, TPT1 inh 0 and HNF4A DNA FP 0.
`Nc1c(C(=O)N/N=C/c2cccnc2)cnn1-c1ccccc1` gave Rpn11 block 1, IDE inh 2, IDE cell activ 0, CSN inh 3, TPT1 inh 1 and HNF4A DNA FP -2.
Screening Cc1ccccc1-c1nc(CS(=O)CC(=O)NC(C)CCc2ccccc2)c(C)o1 (stereo not given) returned Rpn11 block 1, IDE inh 1, IDE cell activ 0, CSN inh -5, TPT1 inh -5 and HNF4A DNA FP 3.
`Fc1ccc(CN2CCN(c3ncccn3)CC2)cc1` gave Rpn11 block -8, IDE inh -7, IDE cell activ 0, CSN inh 37*, TPT1 inh 1 and HNF4A DNA FP 1.
For CC1(C(=O)NS(=O)(=O)c2cccc(C#N)c2)CCN1C(=O)c1cccc2ccccc12 (stereo not given) the results were Rpn11 block -2, CSN inh 4 and HNF4A DNA FP -4.
Screening Cc1cc(=O)oc2cc(NC(=O)COc3ccccc3[N+](=O)[O-])ccc12 returned Rpn11 block -2, IDE inh 2, IDE cell activ 4, CSN inh 71* and HNF4A DNA FP -2.
CCOc1ccc(-c2c(C#N)c(N)nc3sc(C(=O)c4ccccc4)c(N)c23)cc1 was read as Rpn11 block 6, IDE inh 0, IDE cell activ -4, CSN inh 18, TPT1 inh 2 and HNF4A DNA FP 40*.
For Cc1ccc2[nH]cc(/C=C/c3cc[n+](C)cc3)c2c1 the results were IDE cell activ -15, CSN inh 89 and HNF4A DNA FP 95.
COc1ccc(Cl)cc1NC(=S)NCCO was read as Rpn11 block -4, IDE inh -4, IDE cell activ 1, CSN inh -10, TPT1 inh -3 and HNF4A DNA FP 57*.
For CC(/C=C1\SC(=S)N(CCC(=O)Nc2ccccc2O)C1=O)=C\c1ccccc1 the results were IDE inh -1, IDE cell activ 2, CSN inh 36*, TPT1 inh 18 and HNF4A DNA FP 47*.
Oc1ccc(Nc2nc(-c3ccccc3)nc3ccccc23)cc1 was read as Rpn11 block -2, IDE inh -13, IDE cell activ 1, CSN inh 0, TPT1 inh -3 and HNF4A DNA FP 1.
For Cc1cccc(CNc2ccc(S(=O)(=O)N3CCCCC3)cc2)c1 the results were Rpn11 block -3, IDE inh -1, IDE cell activ -8, CSN inh 62* and HNF4A DNA FP 0.
